Results from different studies.
ABL1 Q252H phosphorylated: Tyrosine-protein kinase ABL1, phosphorylated (ABL1, Homo sapiens, UniProt P00519, Q252H)
ABL1 T315I non-phosphorylated: Tyrosine-protein kinase ABL1, non-phosphorylated (ABL1, Homo sapiens, UniProt P00519, T315I)
ABL1 non-phosphorylated: Tyrosine-protein kinase ABL1, non-phosphorylated (ABL1, Homo sapiens, UniProt P00519)
ABL1 H396P phosphorylated: Tyrosine-protein kinase ABL1, phosphorylated (ABL1, Homo sapiens, UniProt P00519, H396P)
ABL1 M351T phosphorylated: Tyrosine-protein kinase ABL1, phosphorylated (ABL1, Homo sapiens, UniProt P00519, M351T)
ABL1 T315I phosphorylated: Tyrosine-protein kinase ABL1, phosphorylated (ABL1, Homo sapiens, UniProt P00519, T315I)
ABL1 M351T: Tyrosine-protein kinase ABL1 (ABL1, Homo sapiens, UniProt P00519, M351T)
ABL1 H396P non-phosphorylated: Tyrosine-protein kinase ABL1, non-phosphorylated (ABL1, Homo sapiens, UniProt P00519, H396P)
ABL1 F317L phosphorylated: Tyrosine-protein kinase ABL1, phosphorylated (ABL1, Homo sapiens, UniProt P00519, F317L)

`C[C@H](c1cccc(C#N)c1)n1cc(Cl)cc(C(N)=O)c1=N` gave a remaining binding of 84% (ABL1 Q252H phosphorylated; cell-free assay, competition with immobilised ligand; 1 µM).
`O=C(NCCCN1CCOCC1)c1ccc(Nc2ncc(Cl)c(-c3ccc(Cl)s3)n2)cc1` has a remaining binding of 4.5% (ABL1 T315I non-phosphorylated; binding, competition with immobilised ligand; 1 µM).
`CN(C)c1nccc(-c2cnc3ncccn23)n1` has a remaining binding of 84% (ABL1 non-phosphorylated; binding, competition with immobilised ligand; 1 µM).
With `CNC(=O)Nc1ccc2c(c1)CC[C@@]21OC(=O)N(CC(=O)N(Cc2ccc(F)cc2)[C@@H](C)C(F)(F)F)C1=O` the remaining binding was 78% (ABL1 T315I non-phosphorylated; cell-free assay, competition with immobilised ligand; 1 µM).
`O=C(c1ccc(Nc2nccc(-c3cc4ccccc4s3)n2)cc1)N1CCC(N2CCCC2)CC1` gave a remaining binding of 6.2% (Tyrosine-protein kinase ABL1, phosphorylated (ABL1, Homo sapiens, UniProt P00519, Y253F); binding, competition with immobilised ligand; 1 µM).
`CCN1CCN(Cc2ccc(C(=O)Nc3ccc(C)c(Oc4ccc5c(c4)CC(=O)N5)c3)cc2C(F)(F)F)CC1` has a remaining binding of 62% (ABL1 H396P phosphorylated; binding, competition with immobilised ligand; 1 µM).
`N[C@H]1CCN(c2nccc(-c3cnn4ncccc34)n2)C1` has a remaining binding of 59% (Tyrosine-protein kinase ABL1 (ABL1, Homo sapiens, UniProt P00519, Q252H); binding; 1 µM).
The remaining binding of `C[C@@H](c1ccc(-n2cnc3c(N)ncnc32)cc1)N1CCc2nn(C)c(Cc3ccccc3)c2C1=O` is reported as 49% (ABL1 M351T phosphorylated; binding, competition with immobilised ligand; 0.1 µM).
The remaining binding of `CN(C)c1ncc(F)c(-c2cnn3ncccc23)n1` is reported as 66% (Tyrosine-protein kinase ABL1 (ABL1, Homo sapiens, UniProt P00519, E255K); binding; 1 µM).
`CN(C)C(=O)Cn1cc(-c2nc([C@@](C)(c3ccc(-c4cnc(N)nc4)cc3)C3CC3)no2)cn1` has a remaining binding of 0% (Tyrosine-protein kinase ABL1, non-phosphorylated (ABL1, Homo sapiens, UniProt P00519, Q252H); cell-free assay, competition with immobilised ligand; 1 µM).
With `COc1cnc(Nc2cccc(S(N)(=O)=O)c2)nc1N1CCN(c2ccccc2)CC1` the remaining binding was 95% (Tyrosine-protein kinase ABL1, non-phosphorylated (ABL1, Homo sapiens, UniProt P00519, F317L); binding, competition with immobilised ligand; 1 µM).
For `COc1ncc2cc3ccccc3nc2c1C#N`, the remaining binding was 89% (ABL1 T315I phosphorylated; cell-free assay, competition with immobilised ligand; 5 µM).
For `O=C(c1ccc(Nc2ncc(Cl)c(-c3cc4ccccc4s3)n2)cc1)N1CCC(N2CCCC2)CC1`, the remaining binding was 12% (ABL1 Q252H phosphorylated; binding, competition with immobilised ligand; 1 µM).
For `CN(CCCC(F)(F)F)c1nccc(-c2cnn3ncccc23)n1`, the remaining binding was 100% (ABL1 M351T; binding; 1 µM).
With `O=C(N1CCS(=O)(=O)CC1)N1C[C@H](c2ccc(OC(F)(F)F)cc2)C[C@H](c2nc(C3CC3)no2)C1` the remaining binding was 100% (ABL1 T315I phosphorylated; cell-free assay, competition with immobilised ligand; 1 µM).
The remaining binding of `c1cnn2ncc(-c3ccnc(N4CCC45COC5)n3)c2c1` is reported as 64% (Tyrosine-protein kinase ABL1 (ABL1, Homo sapiens, UniProt P00519, T315I); binding; 1 µM).
`O=C(NCC1CCOCC1)c1n[nH]cc1NC(=O)c1c(F)cccc1F` has a remaining binding of 83% (ABL1 Q252H phosphorylated; binding, competition with immobilised ligand; 1 µM).
The remaining binding of `CC(C)CC(=O)N1CCc2nc(-c3ccc(Br)cc3)nc(N(C)Cc3ccccc3)c2C1` is reported as 68% (ABL1 H396P non-phosphorylated; cell-free assay, competition with immobilised ligand; 0.1 µM).
For `CNC(=O)[C@@H]1CC[C@@H](n2c(-c3ccc4cnccc4c3)nc3ccc(C(=O)NCc4cccc(C(N)=O)c4)cc32)C1`, the remaining binding was 92% (ABL1 M351T phosphorylated; binding, competition with immobilised ligand; 1 µM).
For `CN(c1nccc(-c2cnn3ncccc23)n1)C1CC1`, the remaining binding was 100% (ABL1 M351T; binding; 1 µM).
For `O=C(NCCCN1CCOCC1)c1ccc(Nc2nccc(-c3cc4ccccc4s3)n2)cc1`, the remaining binding was 75% (ABL1 F317L phosphorylated; binding, competition with immobilised ligand; 1 µM).
`C[C@H](c1ccc(F)cc1)N(Cc1cccc(C(=O)O)c1)C(=O)c1cnc2ccccc2c1` gave a remaining binding of 99% (ABL1 F317L phosphorylated; cell-free assay, competition with immobilised ligand; 1 µM).
The remaining binding of `Nc1ncc2c(n1)-c1c([nH]c3ccc(C#CC4CC4)cc13)CCCC2` is reported as 88% (ABL1 F317L phosphorylated; binding, competition with immobilised ligand; 1 µM).
For `O=C(Nc1cnc(Oc2ccc(F)cc2)nc1)N1CCc2ncccc2[C@@H]1c1ccc(F)cc1`, the remaining binding was 100% (ABL1 T315I non-phosphorylated; cell-free assay, competition with immobilised ligand; 1 µM).
The remaining binding of `Cc1cnc(Nc2ccc(C(=O)N3CCC(N4CCCC4)CC3)cc2)nc1-c1cc2ccccc2s1` is reported as 0.9% (ABL1 H396P phosphorylated; binding, competition with immobilised ligand; 1 µM).
With `O=C(Nc1c[nH]nc1C(=O)NC1CCNCC1)c1cc(F)cc(F)c1` the remaining binding was 98% (ABL1 non-phosphorylated; binding, competition with immobilised ligand; 1 µM).
`Cc1nc(N2CC[C@@H](O)C2)ncc1-c1cc(C(F)(F)F)cc2[nH]ncc12` gave a remaining binding of 61% (Tyrosine-protein kinase ABL1, phosphorylated (ABL1, Homo sapiens, UniProt P00519); binding, competition with immobilised ligand; 1 µM).
`COc1ccnn2ncc(-c3ccnc(N(C)C)n3)c12` has a remaining binding of 100% (Tyrosine-protein kinase ABL1 (ABL1, Homo sapiens, UniProt P00519, H396P); binding; 1 µM).
For `O=C(c1ccc(Nc2ncc(Cl)c(-c3ccc(Cl)s3)n2)cc1)N1CCC(N2CCCC2)CC1`, the remaining binding was 4.7% (ABL1 M351T phosphorylated; binding, competition with immobilised ligand; 1 µM).
`COc1cnc(Nc2cccc(S(N)(=O)=O)c2)nc1N1CCN(c2ccccc2)C(=O)C1` gave a remaining binding of 58% (ABL1 H396P non-phosphorylated; binding, competition with immobilised ligand; 1 µM).
`c1cncc(-c2cccc(Nc3nccc(NC4CCCCC4)n3)c2)c1` has a remaining binding of 79% (ABL1 T315I non-phosphorylated; binding, competition with immobilised ligand; 10 µM).
`C=CC(=O)N1CCC(C(=O)NCC(=O)N2CCN(c3nc(-c4cnc(N)nc4C(F)F)nc(N4CCOCC4)n3)CC2)CC1` gave a remaining binding of 87% (Tyrosine-protein kinase ABL1, phosphorylated (ABL1, Homo sapiens, UniProt P00519, E255K); binding, competition with immobilised ligand; 1 µM).
